{"source": "paper PMC3411050", "about": "(The Journal of Biological Chemistry, 2012)", "key": {"[1]": {"system": "adult male mice of BALB/c line", "experiment": "Lethal effect of azemiopsin on mice", "type": "in vivo, mouse", "conditions": "intraperitoneal injection, solution in water, doses 2–10 mg/kg", "outline": "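Adult male BALB/c mice (18–22 g) were kept on a 12/12-h light/dark cycle with food and water ad libitum. The test compound, dissolved in water, was given intraperitoneally at 2, 2.7, 4, 8 and 10 mg/kg body weight.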"}, "[2]": {"target": "T1, T. californica nAChR (Tetronarce californica, UniProt P02710+P02712+P02714+P02718)", "T1 sequence (P02710 25-461)": "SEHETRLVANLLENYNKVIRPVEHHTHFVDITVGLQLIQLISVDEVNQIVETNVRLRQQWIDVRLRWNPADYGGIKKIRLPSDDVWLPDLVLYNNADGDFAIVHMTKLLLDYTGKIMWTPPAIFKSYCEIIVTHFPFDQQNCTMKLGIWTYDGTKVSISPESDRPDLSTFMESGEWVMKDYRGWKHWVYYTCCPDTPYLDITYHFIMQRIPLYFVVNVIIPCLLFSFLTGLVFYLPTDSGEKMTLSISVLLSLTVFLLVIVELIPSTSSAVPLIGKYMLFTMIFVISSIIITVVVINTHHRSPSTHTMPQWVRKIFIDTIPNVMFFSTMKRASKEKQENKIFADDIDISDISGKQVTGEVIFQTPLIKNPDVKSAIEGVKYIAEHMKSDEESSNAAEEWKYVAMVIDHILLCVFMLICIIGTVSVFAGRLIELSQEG", "T1 sequence (P02712 25-493 partner)": "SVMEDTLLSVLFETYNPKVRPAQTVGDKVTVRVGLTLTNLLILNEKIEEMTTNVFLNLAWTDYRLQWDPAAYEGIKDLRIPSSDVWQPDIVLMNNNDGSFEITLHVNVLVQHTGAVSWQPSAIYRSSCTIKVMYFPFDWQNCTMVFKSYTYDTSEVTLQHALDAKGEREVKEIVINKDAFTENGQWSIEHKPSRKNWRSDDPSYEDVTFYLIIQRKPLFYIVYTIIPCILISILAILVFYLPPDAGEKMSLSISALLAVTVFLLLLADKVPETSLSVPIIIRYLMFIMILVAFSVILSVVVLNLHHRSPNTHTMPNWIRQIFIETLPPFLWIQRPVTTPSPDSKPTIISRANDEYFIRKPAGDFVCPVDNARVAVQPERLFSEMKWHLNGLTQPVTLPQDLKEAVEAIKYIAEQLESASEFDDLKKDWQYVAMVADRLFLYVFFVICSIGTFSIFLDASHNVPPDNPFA", "T1 sequence (P02714 18-506)": "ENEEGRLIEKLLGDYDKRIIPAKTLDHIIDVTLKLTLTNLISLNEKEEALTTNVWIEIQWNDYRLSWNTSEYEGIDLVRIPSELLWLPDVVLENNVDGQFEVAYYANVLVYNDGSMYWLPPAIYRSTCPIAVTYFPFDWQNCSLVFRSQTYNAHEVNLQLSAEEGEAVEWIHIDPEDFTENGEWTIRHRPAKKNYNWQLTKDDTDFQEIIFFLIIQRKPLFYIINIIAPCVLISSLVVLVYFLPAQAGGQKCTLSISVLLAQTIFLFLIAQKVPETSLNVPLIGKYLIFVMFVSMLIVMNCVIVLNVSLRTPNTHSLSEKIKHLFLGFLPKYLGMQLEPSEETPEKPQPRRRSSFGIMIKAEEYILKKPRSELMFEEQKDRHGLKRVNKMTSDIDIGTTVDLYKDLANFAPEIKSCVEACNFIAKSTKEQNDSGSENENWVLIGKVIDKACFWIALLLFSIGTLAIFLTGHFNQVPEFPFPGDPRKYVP", "T1 sequence (P02718 22-522)": "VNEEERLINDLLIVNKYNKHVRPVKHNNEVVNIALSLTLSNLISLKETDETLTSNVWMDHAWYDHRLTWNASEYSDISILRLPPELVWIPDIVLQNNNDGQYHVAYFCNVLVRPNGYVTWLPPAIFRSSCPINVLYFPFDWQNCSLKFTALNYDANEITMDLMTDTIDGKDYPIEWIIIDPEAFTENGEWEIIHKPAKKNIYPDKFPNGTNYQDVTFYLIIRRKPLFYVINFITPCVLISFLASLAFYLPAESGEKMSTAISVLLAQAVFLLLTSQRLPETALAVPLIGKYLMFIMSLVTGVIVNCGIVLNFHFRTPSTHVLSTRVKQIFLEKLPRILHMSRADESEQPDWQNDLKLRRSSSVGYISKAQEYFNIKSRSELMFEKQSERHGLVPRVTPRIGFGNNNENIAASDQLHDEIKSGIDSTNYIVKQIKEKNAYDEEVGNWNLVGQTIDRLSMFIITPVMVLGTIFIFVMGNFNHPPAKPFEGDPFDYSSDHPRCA", "type": "binding, Torpedo californica", "conditions": "Torpedo nAChR, from two-site IC50 values"}, "[3]": {"target": "GABAA receptor α1β3γ2 (Rattus norvegicus, UniProt P18508+P62813+P63079)", "sequence (P62813 28-455)": "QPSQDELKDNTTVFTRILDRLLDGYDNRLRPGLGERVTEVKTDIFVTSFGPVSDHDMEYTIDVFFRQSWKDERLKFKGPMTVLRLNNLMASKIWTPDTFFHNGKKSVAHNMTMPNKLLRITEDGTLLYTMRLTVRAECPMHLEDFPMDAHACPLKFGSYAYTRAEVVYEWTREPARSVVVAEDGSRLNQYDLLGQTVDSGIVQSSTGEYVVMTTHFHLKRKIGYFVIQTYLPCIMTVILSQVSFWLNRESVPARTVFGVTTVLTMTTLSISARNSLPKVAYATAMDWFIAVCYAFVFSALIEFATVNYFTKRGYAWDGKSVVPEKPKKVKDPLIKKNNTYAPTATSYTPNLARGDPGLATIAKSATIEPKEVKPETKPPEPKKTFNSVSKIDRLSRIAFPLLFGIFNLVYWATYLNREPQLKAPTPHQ", "sequence (P63079 26-473)": "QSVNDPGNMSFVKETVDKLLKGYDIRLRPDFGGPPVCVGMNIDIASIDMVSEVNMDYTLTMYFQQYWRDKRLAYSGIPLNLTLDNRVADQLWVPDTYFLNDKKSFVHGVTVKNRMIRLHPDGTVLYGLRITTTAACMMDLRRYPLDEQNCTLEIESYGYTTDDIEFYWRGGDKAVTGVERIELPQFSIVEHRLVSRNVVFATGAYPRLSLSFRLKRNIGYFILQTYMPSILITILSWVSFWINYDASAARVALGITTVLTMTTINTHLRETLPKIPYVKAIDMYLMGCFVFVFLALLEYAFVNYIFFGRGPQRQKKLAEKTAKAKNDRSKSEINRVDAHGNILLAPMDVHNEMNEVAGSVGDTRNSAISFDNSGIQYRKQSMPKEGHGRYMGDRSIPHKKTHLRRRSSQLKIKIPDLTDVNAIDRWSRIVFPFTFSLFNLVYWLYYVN", "sequence (P18508 39-466)": "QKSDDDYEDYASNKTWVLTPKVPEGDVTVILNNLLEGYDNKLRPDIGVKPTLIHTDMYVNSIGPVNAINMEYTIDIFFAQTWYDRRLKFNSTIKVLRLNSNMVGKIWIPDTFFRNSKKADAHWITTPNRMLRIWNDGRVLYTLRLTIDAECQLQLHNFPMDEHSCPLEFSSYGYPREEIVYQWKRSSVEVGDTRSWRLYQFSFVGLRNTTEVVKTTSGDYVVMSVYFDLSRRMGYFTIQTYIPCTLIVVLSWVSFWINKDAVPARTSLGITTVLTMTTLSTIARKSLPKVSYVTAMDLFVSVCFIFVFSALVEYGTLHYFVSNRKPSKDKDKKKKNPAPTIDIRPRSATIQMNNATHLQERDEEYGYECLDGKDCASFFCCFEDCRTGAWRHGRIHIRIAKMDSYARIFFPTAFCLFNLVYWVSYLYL", "experiment": "Two-electrode voltage clamp on recombinant GABAA receptors in Xenopus oocytes", "type": "cell-based", "conditions": "up to 100 μM"}, "[4]": {"target": "T2, 5-HT3A receptor (Homo sapiens, UniProt P46098)", "T2 sequence (P46098 24-478)": "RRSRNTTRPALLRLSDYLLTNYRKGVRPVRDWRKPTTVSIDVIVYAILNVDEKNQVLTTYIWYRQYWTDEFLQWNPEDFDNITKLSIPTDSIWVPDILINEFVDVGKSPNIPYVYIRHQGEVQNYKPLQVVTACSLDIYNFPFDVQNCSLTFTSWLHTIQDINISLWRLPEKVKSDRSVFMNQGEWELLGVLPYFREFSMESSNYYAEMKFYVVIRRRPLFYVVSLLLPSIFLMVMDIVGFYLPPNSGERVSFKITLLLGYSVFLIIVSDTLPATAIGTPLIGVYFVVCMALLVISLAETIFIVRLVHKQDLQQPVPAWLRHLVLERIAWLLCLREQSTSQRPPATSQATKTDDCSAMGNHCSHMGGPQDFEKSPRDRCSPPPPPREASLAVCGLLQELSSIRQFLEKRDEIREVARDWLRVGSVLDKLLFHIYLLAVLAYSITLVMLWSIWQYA", "experiment": "Current recording on 5-HT3 receptors in Xenopus oocytes", "type": "cell-based", "conditions": "concentrations up to 10 μM", "outline": "(§1)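 Human 5-HT3A (with 5-HT3B for the heteromer) subunit cRNA was transcribed in vitro from cDNA and injected into Xenopus oocytes. Currents were recorded 1–4 days after injection.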"}, "[5]": {"target": "T3, 5-HT3AB receptor (Homo sapiens, UniProt O95264+P46098)", "T3 sequence (P46098 24-478)": "T2 sequence (P46098 24-478)", "T3 sequence (O95264 22-441)": "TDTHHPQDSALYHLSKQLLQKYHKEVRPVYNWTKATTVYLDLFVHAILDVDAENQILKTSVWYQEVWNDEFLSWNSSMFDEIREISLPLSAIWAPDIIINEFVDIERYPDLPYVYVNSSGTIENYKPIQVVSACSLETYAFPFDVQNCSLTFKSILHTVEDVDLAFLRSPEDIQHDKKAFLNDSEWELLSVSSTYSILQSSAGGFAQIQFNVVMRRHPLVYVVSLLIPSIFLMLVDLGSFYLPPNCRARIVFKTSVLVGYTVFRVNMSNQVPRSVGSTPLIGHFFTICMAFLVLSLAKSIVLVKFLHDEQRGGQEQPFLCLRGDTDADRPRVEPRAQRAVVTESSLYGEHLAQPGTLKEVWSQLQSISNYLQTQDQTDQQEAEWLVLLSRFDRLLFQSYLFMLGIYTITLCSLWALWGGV", "experiment": "Current recording on 5-HT3 receptors in Xenopus oocytes", "type": "cell-based", "conditions": "concentrations up to 10 μM", "outline": "as §1"}, "[6]": {"target": "GABAA receptor α2β3γ2 (Rattus norvegicus, UniProt P18508+P23576+P63079)", "sequence (P23576 29-451)": "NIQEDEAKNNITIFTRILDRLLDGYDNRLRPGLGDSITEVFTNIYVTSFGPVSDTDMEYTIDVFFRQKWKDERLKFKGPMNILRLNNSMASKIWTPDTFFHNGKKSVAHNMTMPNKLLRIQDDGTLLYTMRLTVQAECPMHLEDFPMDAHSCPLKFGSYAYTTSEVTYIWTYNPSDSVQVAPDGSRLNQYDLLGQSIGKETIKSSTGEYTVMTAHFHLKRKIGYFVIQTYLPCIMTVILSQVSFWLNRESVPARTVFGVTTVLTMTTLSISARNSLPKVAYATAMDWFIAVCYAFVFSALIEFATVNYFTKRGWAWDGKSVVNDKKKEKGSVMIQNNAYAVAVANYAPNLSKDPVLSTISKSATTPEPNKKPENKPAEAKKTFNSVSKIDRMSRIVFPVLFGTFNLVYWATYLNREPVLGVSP", "sequence (P63079 26-473)": "as the sequence (P63079 26-473) above", "sequence (P18508 39-466)": "as the sequence (P18508 39-466) above", "experiment": "Two-electrode voltage clamp on recombinant GABAA receptors in Xenopus oocytes", "type": "cell-based", "conditions": "up to 10 μM"}, "[7]": {"target": "human muscle-type nAChR, adult form (α1β1ϵδ) (Homo sapiens, UniProt P02708+P11230+Q04844+Q07001)", "type": "cell-based", "conditions": "human muscle-type nAChR in oocytes; washing for 2 min", "outline": "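Human α1, β1, δ and ε (adult) or γ (fetal) subunit cDNAs were injected into the oocyte nucleus, and two-electrode voltage clamp was run 2–3 days later. Cells received 5 s pulses of 5 μM ACh every 2 min. After stabilization, the test compound was applied at varied concentrations for at least 1 min, the ACh response was retested, and recovery was followed over several minutes.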"}, "[8]": {"target": "T1, T. californica nAChR", "conditions": "read-out: IC50, inhibition of α-bungarotoxin binding; cited from earlier work"}, "[9]": {"target": "T4, Human α7 nAChR (Homo sapiens, UniProt P36544)", "T4 sequence (P36544 23-502)": "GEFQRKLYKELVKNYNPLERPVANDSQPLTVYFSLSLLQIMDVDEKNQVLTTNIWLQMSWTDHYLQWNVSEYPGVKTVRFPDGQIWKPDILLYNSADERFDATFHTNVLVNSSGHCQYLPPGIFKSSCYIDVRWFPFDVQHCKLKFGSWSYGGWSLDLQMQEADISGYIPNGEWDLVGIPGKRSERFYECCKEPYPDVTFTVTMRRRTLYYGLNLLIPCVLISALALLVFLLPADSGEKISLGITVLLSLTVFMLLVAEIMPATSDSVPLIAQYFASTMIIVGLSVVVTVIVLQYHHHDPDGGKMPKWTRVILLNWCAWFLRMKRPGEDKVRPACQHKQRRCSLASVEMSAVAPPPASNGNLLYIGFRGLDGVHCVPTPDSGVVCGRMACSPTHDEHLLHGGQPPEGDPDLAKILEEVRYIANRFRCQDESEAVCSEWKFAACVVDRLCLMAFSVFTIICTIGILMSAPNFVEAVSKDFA", "conditions": "read-out: IC50, inhibition of α-bungarotoxin binding; cited from earlier work"}, "[10]": {"target": "T5, A. californica AChBP (Aplysia californica, UniProt Q8WSF8)", "T5 sequence (Q8WSF8 18-236 limits assumed)": "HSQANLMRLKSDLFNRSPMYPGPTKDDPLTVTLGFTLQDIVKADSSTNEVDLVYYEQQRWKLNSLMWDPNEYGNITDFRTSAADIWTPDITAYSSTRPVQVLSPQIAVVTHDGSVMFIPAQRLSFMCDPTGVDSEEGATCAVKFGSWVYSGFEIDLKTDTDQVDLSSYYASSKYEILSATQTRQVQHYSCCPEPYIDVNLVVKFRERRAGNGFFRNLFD", "conditions": "read-out: IC50, inhibition of α-bungarotoxin binding"}, "[11]": {"target": "L. stagnalis AChBP (Lymnaea stagnalis, UniProt P58154)", "sequence (P58154 20-229)": "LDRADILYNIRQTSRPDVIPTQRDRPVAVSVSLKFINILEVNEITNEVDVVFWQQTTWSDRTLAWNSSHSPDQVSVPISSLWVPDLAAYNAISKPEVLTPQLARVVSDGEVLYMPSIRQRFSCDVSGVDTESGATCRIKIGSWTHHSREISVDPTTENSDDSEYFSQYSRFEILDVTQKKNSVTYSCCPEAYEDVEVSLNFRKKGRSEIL", "conditions": "read-out: IC50, inhibition of α-bungarotoxin binding"}, "[12]": {"target": "T4, Human α7 nAChR", "conditions": "read-out: IC50, inhibition of α-bungarotoxin binding"}}, "note": "Where two headings read alike, the source gives them in different places. Where no end group is shown, it is not given here."}
{"substance": "DNWWPKPPHQGPRPPRPRPKP [Azemiopsin]", "values": [{"measurement": "LD50", "setting": "[1]", "result": "2.6 ± 0.3", "unit": "mg/kg"}, {"measurement": "difference in the affinity between the two binding sites (α1/γ and α1/δ)", "setting": "[2]", "result": 27, "unit": "fold"}, {"measurement": "effect on GABAA receptor currents", "setting": "[3]", "result": "no significant effects"}, {"measurement": "effect at 5-HT3A receptors", "setting": "[4]", "result": "no effects"}, {"measurement": "effect at 5-HT3AB receptors", "setting": "[5]", "result": "no effects"}, {"measurement": "effect on GABAA receptor currents", "setting": "[6]", "result": "no significant effects"}, {"measurement": "recovery of the ACh response after washing out the toxin", "setting": "[7]", "result": "complete recovery"}]}
{"substance": "Neurotoxin II Naja oxiana", "values": [{"measurement": "IC50", "setting": "[8]", "result": 3, "unit": "nM"}, {"measurement": "IC50", "setting": "[9]", "result": "> 4000", "unit": "nM"}]}
{"substance": "α-Cobratoxin", "values": [{"measurement": "IC50", "setting": "[10]", "result": "58 ± 2", "unit": "nM"}, {"measurement": "IC50", "setting": "[11]", "result": "2 ± 0.2", "unit": "nM"}, {"measurement": "IC50", "setting": "[12]", "result": "105 ± 10", "unit": "nM"}]}
